Assay results collected from several papers.
Compare with care: the assays were run in different laboratories.
Organism: Staphylococcus aureus
Read-out: microbial growth

CC(C)n1nc(-c2ccc3oc(N)nc3c2)c2c(N)ncnc21 — MIC (NCTC8325): > 30 µM
CN[C@H](CC(C)C)C(=O)N[C@H]1C(=O)N[C@@H](CC(N)=O)C(=O)N[C@H]2C(=O)N[C@H]3C(=O)N[C@H](C(=O)N[C@H](C(=O)O)c4cc(O)cc(O)c4-c4cc3ccc4O)[C@H](O)c3ccc(c(Cl)c3)Oc3cc2cc(c3O[C@@H]2O[C@H](CO)[C@@H](O)[C@H](O)[C@H]2O[C@H]2C[C@](C)(N)[C@H](O)[C@H](C)O2)Oc2ccc(cc2Cl)[C@H]1O — MIC (broth dilution; ATCC29213): 1 µg/mL
O=C(O)c1cccc2ccccc12 — MIC: > 128 µg/mL
Clc1ccc(C2(c3ccc(-c4cn[nH]c4)cc3)CCNCC2)cc1 — MIC (NCTC8325): > 30 µM
COc1ccc(-c2nc3ccccc3[nH]2)cc1OC — MIC (broth dilution; ATCC29213 MSSA): 128 µg/mL
NC[C@@H]1O[C@H](O[C@H]2[C@@H](O)[C@H](O[C@@H]3[C@@H](O)[C@H](N)C[C@H](N)[C@H]3O[C@H]3O[C@H](CN)[C@@H](O)[C@H](O)[C@H]3N)O[C@@H]2CO)[C@H](N)[C@@H](O)[C@@H]1O — MIC (USA300): 5 µg/mL
O=C1NC(=S)S/C1=C\c1c2ccccc2c(-c2ccc(N(c3ccccc3)c3ccccc3)cc2)c2ccccc12 — MIC (broth dilution; ATCC43300): > 1000 µg/mL
CC(C)Oc1c(NC(=O)c2ccc(NC(=O)[C@H](CC(N)=O)NC(=O)c3ccc(NC(=O)C(C)Sc4ccc(C#N)cc4)cc3)cc2)ccc(C(=O)Nc2ccc(C(=O)O)cc2)c1O (stereo partly shown) — MIC (ATCC29213): > 64 µg/mL
O=C(C[n+]1cc(-c2ccc(Cl)cc2)n2c1CCC2)Nc1ccc(Cl)c(Cl)c1 — MIC: 4 µg/mL
O=C(O)CN1C(=O)/C(=C/c2ccc(-c3ccc(N(c4ccccc4)c4ccccc4)cc3)cc2)SC1=S — MIC (broth dilution; ATCC25923): 3.9 µg/mL
O=C(Nc1ncc([N+](=O)[O-])s1)C1CCCCC1 — MIC (broth dilution; MRSA): 125 µM
CC(C)Oc1c(NC(=O)c2ccc(NC(=O)[C@H](CC(N)=O)NC(=O)c3ccc(NC(=O)c4ccc(C#N)c(Cl)c4)cc3)cc2)ccc(C(=O)Nc2ccc(C(=O)O)cc2)c1O — MIC (ATCC29213): < 0.03 µg/mL
Cc1ccc(C)n1-c1ccc(-c2n[nH]c(=S)[nH]2)cc1 — MIC (broth dilution; ATCC11632; 18 h): 4 µg/mL
c1ccc(NCc2ccc(Oc3ccccn3)cc2)cc1 — MIC: 1.8 µg/mL
C/C=C(\C)c1cc(OC(=O)c2c(C)c(Cl)c(O)c(Cl)c2O)c(C)c(O)c1C(=O)O — MIC (broth dilution; 16339): > 64 µg/mL
O=[N+]([O-])c1cccc(-c2nc3ccccc3[nH]2)c1 — MIC (broth dilution; ATCC29213 MSSA): 64 µg/mL
CC(C)Oc1c(NC(=O)c2ccc(NC(=O)[C@H](CC(N)=O)NC(=O)c3ccc(NC(=O)c4ccc(NC(N)=O)cc4)cc3)cc2)ccc(C(=O)Nc2ccc(C(=O)O)cc2)c1O — MIC (ATCC29213): 64 µg/mL
CCCCCC(=O)Oc1c(C)c(O)c(C(=O)/C=C/c2ccccc2)c(OC)c1C — MIC (broth dilution; ATCC25923): > 5000 µg/mL
COc1ccc(-c2ccc3c(N4CCOCC4)nc(N4C[C@@H](C)O[C@@H](C)C4)nc3n2)cc1CO — MIC (NCTC8325): > 30 µM
COc1cccc(-c2nc3ccccc3[nH]2)c1 — MIC (broth dilution; ATCC29213 MSSA): 256 µg/mL
O=C(O)CN1C(=O)/C(=C/c2c3ccccc3c(-c3ccc(N(c4ccccc4)c4ccccc4)cc3)c3ccccc23)SC1=S — MIC (broth dilution; ATCC43300): > 1000 µg/mL
COc1cccc(OC)c1C(=O)N[C@@H]1C(=O)N2[C@@H]1SC(C)(C)[C@@H]2C(=O)O — MIC (147; clinical isolate): 6.25 µM
CC1(C)S[C@@H]2[C@H](NC(=O)[C@H](N)c3ccccc3)C(=O)N2[C@H]1C(=O)O — MIC (broth dilution; 6917): 64 µg/mL
Cc1ccc2nc(-c3ccc(Cl)cc3)n(Cc3ccccc3Cl)c2c1 — MIC (broth dilution; ATCC29213 MSSA): 64 µg/mL
CCCCCCC#Cc1cncc(-c2nnc(SCc3ccc(C#N)cc3)n2C)c1 — MIC (MRSA; drug-resistant strain): ≥ 20 µg/mL
CN(C)[C@@H]1C(O)=C(C(N)=O)C(=O)[C@@]2(O)C(O)=C3C(=O)c4c(O)cccc4[C@@](C)(O)[C@H]3C[C@@H]12 — MIC (147; clinical isolate): ≤ 0.1 µM
Cc1ccc2nc(-c3c4ccccc4cc4ccccc34)[nH]c2c1 — MIC (broth dilution; ATCC29213 MSSA): 64 µg/mL
CC(=O)NCN1N=C(C)C(=NNn2c(-c3ccccc3)nc3ccccc3c2=O)C1=O — MIC (broth dilution; 24 h): 59.9 µM
O=[N+]([O-])c1ccc(O)c2ncccc12 — MIC (broth dilution; ATCC29213): 2 µg/mL
COc1cccc2cc(-c3nc([C@H]4CC[C@H](C(=O)O)CC4)n4ncnc(N)c34)[nH]c12 — MIC (NCTC8325): > 30 µM
CO[C@H]1/C=C/O[C@@]2(C)Oc3c(C)c(O)c4c(O)c(c(/C=N/N5CCN(C)CC5)c(O)c4c3C2=O)NC(=O)/C(C)=C\C=C\[C@H](C)[C@H](O)[C@@H](C)[C@@H](O)[C@@H](C)[C@H](OC(C)=O)[C@@H]1C — MIC (broth dilution; ATCCBAA44): 2 µg/mL
CN[C@H](CC(C)C)C(=O)N[C@H]1C(=O)N[C@@H](CC(N)=O)C(=O)N[C@H]2C(=O)N[C@H]3C(=O)N[C@H](C(=O)N[C@H](C(=O)O)c4cc(O)cc(O)c4-c4cc3ccc4O)[C@H](O)c3ccc(c(Cl)c3)Oc3cc2cc(c3O[C@@H]2O[C@H](CO)[C@@H](O)[C@H](O)[C@H]2O[C@H]2C[C@](C)(N)[C@H](O)[C@H](C)O2)Oc2ccc(cc2Cl)[C@H]1O — MIC (broth dilution; ATCC6538): 0.49 µg/mL
Cc1[nH]c(/C=C2\C(=O)Nc3ccccc32)c(C)c1CCC(=O)O — MIC (NCTC8325): > 30 µM
Cc1ccc(C)n1-c1ccc(-c2nnc(-c3ccccc3[N+](=O)[O-])[nH]2)cc1 — MIC (broth dilution; ATCC11632; 18 h): 8 µg/mL
CC1(C)S[C@@H]2[C@H](NC(=O)[C@H](N)c3ccccc3)C(=O)N2[C@H]1C(=O)O — MIC (broth dilution; ATCC25923; 16 h): 0.15 µg/mL
CCCC(=O)Oc1c(C)c(O)c(C(=O)/C=C/c2ccccc2)c(OC)c1C — MIC (broth dilution; ATCC25923): > 5000 µg/mL
CSc1ccc(-c2nc3ccccc3[nH]2)cc1 — MIC (broth dilution; ATCC29213 MSSA): 16 µg/mL
CC(C)Oc1c(NC(=O)c2ccc(NC(=O)[C@H](CC(N)=O)NC(=O)c3ccc(NC(=O)c4ccc(C#N)nc4)cc3)cc2)ccc(C(=O)Nc2ccc(C(=O)O)cc2)c1O — MIC (ATCC29213): 64 µg/mL
Cc1ccc2nc(-c3ccc4c(c3)OCO4)[nH]c2c1 — MIC (broth dilution; ATCC29213 MSSA): 256 µg/mL
C/C=C(\C)c1cc(OC(=O)c2c(O)c(C)c(O)c(Cl)c2/C(C)=C/C)c(C)c(O)c1C(=O)O — MIC (broth dilution; CCARM3090): 64 µg/mL
CC(C)Oc1c(NC(=O)c2ccc(NC(=O)[C@H](CC(N)=O)NC(=O)c3ccc(NC(=O)c4ccccc4)cc3)cc2)ccc(C(=O)Nc2ccc(C(=O)O)cc2)c1O — MIC (ATCC29213): > 64 µg/mL
CN[C@H](CC(C)C)C(=O)N[C@H]1C(=O)N[C@@H](CC(N)=O)C(=O)N[C@H]2C(=O)N[C@H]3C(=O)N[C@H](C(=O)N[C@H](C(=O)O)c4cc(O)cc(O)c4-c4cc3ccc4O)[C@H](O)c3ccc(c(Cl)c3)Oc3cc2cc(c3O[C@@H]2O[C@H](CO)[C@@H](O)[C@H](O)[C@H]2O[C@H]2C[C@](C)(N)[C@H](O)[C@H](C)O2)Oc2ccc(cc2Cl)[C@H]1O — MIC (10): 2.2 µg/mL
O=C(Nc1cccc(NC(=O)Nc2ccc(Cl)c(C(F)(F)F)c2)c1)Nc1ccc(Cl)c(C(F)(F)F)c1 — MIC (NCTC8325; 24 h): 1 µM
CC1=NN(CNc2ccc(O)cc2)C(=O)C1=NNn1c(-c2ccccc2)nc2ccccc2c1=O — MIC (broth dilution; 24 h): 53.5 µM
CNC(=O)c1cc(Oc2ccc(NC(=O)Nc3ccc(C)cc3)cc2)ccn1 — MIC (NCTC8325): > 100 µM
CC(C)Oc1c(NC(=O)c2ccc(NC(=O)[C@H](CC(N)=O)NC(=O)c3ccc(NC(=O)c4ccc(S(C)(=O)=O)cc4)cc3)cc2)ccc(C(=O)Nc2ccc(C(=O)O)cc2)c1O — MIC (ATCC29213): > 64 µg/mL
COc1ncc(-c2ccc3nccc(-c4ccnnc4)c3c2)cc1NS(=O)(=O)c1ccc(F)cc1F — MIC (NCTC8325): > 30 µM
CO[C@H]1/C=C/O[C@@]2(C)Oc3c(C)c(O)c4c(O)c(c(/C=N/N5CCN(C)CC5)c(O)c4c3C2=O)NC(=O)/C(C)=C\C=C\[C@H](C)[C@H](O)[C@@H](C)[C@@H](O)[C@@H](C)[C@H](OC(C)=O)[C@@H]1C — MIC (broth dilution; ATCC29213; 24 h): 0.0078 µg/mL
Cc1cc(C(=O)Nc2ccc(C(=O)N[C@@H](CC(N)=O)C(=O)Nc3ccc(C(=O)Nc4ccc(C(=O)Nc5ccc(C(=O)O)cc5)c(O)c4OC(C)C)cc3)cc2)ccc1C#N — MIC (ATCC29213): 2 µg/mL
COc1cc(/C=N\NC(=O)c2ccc(Br)cc2)ccc1OC(=O)c1cccs1 — MIC: > 128 µg/mL
COc1cc(Cc2cnc(N)nc2N)cc(OC)c1OC — MIC (broth dilution; 24 h): 2 µg/mL
C=CCn1c(-c2ccc(Cl)c(Cl)c2)nc2ccccc21 — MIC (broth dilution; ATCC29213 MSSA): 64 µg/mL
O=C(O)CN1C(=O)/C(=C/c2c3ccccc3c(-c3ccc(N(c4ccccc4)c4ccccc4)cc3)c3ccccc23)NC1=S — MIC (broth dilution; ATCC43300): > 1000 µg/mL
Cc1cccc(NCc2ccc(Oc3ccccn3)cc2)c1 — MIC: > 6.2 µg/mL
O=[N+]([O-])c1cnc2ccccc2c1O — MIC: > 128 µg/mL
CN(C)c1ccc(-c2ccc3cc4c(c(O)c3c2)C(=O)C2=C(O)[C@]3(O)C(=O)C(C(N)=O)=C(O)[C@@H](N(C)C)[C@@H]3C[C@@H]2C4)cc1 — MIC (broth dilution; ATCC29213): 32 µg/mL
C/C=C(\C)c1cc(O)c(C)c(OC(=O)c2c(C)c(Cl)c(O)c(Cl)c2O)c1 — MIC (broth dilution; MRSA): 4 µg/mL
O=C(CCCCCCCCCC[P+](c1ccccc1)(c1ccccc1)c1ccccc1)Nc1cc(O)c(O)c(O)c1.[Br-] — MIC (broth dilution; ATCC43300 MRSA; 18 h): 2 µg/mL
